These results are taken from ChEMBL document CHEMBL4673174, “meta-Substituted benzenesulfonamide: a potent scaffold for the development of metallo-beta-lactamase ImiS inhibitors” (RSC Med Chem, 2020).

Assay [1] can be described thus: Inhibition of bacterial ImiS expressed in Escherichia coli BL21 (DE3) using imipenem as substrate preincubated for 3 hrs with enzyme followed by substrate addition by spectrometry analysis. Set-up: species or system Bacteria. The procedure, abridged:
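Purified ImiS preincubated 3 h with inhibitor (six concentrations, 0.01–20 μM; DMSO below 0.5%) in 30 mM Tris pH 7.0, 25 °C; imipenem 40 μM. Hydrolysis read at 300 nm, rates in triplicate. IC50 from linear fit of mean percent inhibition against inhibitor concentration.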

In assay [2] the test system is Bacteria. In words: Inhibition of bacterial ImiS expressed in Escherichia coli BL21 (DE3) at 20 uM using imipenem as substrate by spectrometry analysis relative to control. In short, it runs like this: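 Purified ImiS with imipenem (40 μM) in 30 mM Tris pH 7.0; inhibitor at 20 μM, DMSO below 0.5%. Hydrolysis followed at 300 nm by UV-vis; initial rates in triplicate, averaged. Percent inhibition = activity without inhibitor (100%) minus residual activity.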

The subject of assay [3] is Bacteria. As to the kind of experiment: Inhibition of bacterial L1 expressed in Escherichia coli BL21 (DE3) at 20 uM using cefazolin as substrate by spectrometry analysis relative to control. In short, it runs like this: (§1)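 Purified L1 or NDM-1; cefazolin (40 μM) substrate, hydrolysis monitored at 262 nm by UV-vis. Inhibitor at 20 μM. Initial rates with and without inhibitor measured in triplicate and averaged; percent inhibition = uninhibited activity (100%) minus residual activity.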

Assay [4] concerns Bacteria. In words: Inhibition of bacterial NDM-1 expressed in Escherichia coli BL21 (DE3) at 20 uM using cefazolin as substrate by spectrometry analysis relative to control. The procedure, abridged:
as §1

Assay [5] deals with Bacteria. In words: Inhibition of beta-lactamase ImiS (unknown origin) in expressed Escherichia coli BL21 (DE3) assessed as potentiation of imipenem induced antibacterial activity by measuring imipenem MIC at 64 ug/ml incubated for 16 hrs by CLSI broth microdilution method (reference value: 16 ug/ml). The conditions noted are these: dose 64.0 µg/ml. In short, it runs like this:
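E. coli BL21 (DE3) carrying pET26b-ImiS grown in MH broth to OD600 0.5, diluted to 1 × 10^5 CFU mL–1. CLSI broth dilution; imipenem serially diluted, inhibitor at 64 μg mL–1 stock.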
In general terms: Broth dilution looks for growth in wells or tubes with falling amounts of substance.

Assay [6] relates to Bacteria. As to the kind of experiment: Inhibition of beta-lactamase ImiS (unknown origin) expressed in Escherichia coli BL21 (DE3) assessed as potentiation of meropenem induced antibacterial activity by measuring meropenem MIC at 64 ug/ml incubated for 16 hrs by CLSI broth microdilution method (reference value: 64 ug/ml). To be noted: dose 64.0 µg/ml.

The structures appear in SMILES notation.

In turn, `NS(=O)(=O)c1ccc(NC(=O)CCc2ccccc2)cc1` displayed an IC50 in assay [1] of 3.5 µM. In addition, the results for the inhibition in assay [2], in assay [3] and in assay [4] were over 70%, under 20% and under 20%, respectively. The values for the MIC in assay [5] and in assay [6] were 8 µg/mL and 32 µg/mL, respectively.
Take `NS(=O)(=O)c1ccc(NC(=O)CC(c2ccccc2)c2ccccc2)cc1`: the IC50 in assay [1] was determined as 4.1 µM. In addition, the inhibition is over 70% in assay [2], under 20% in assay [3] and under 20% in assay [4]. Moreover, the MIC in assay [5] amounted to 8 µg/mL; in assay [6] it was 32 µg/mL.
For `NS(=O)(=O)c1cccc(NC(=O)CCc2ccccc2)c1`, in assay [1], half-maximal inhibition (IC50) required 0.16 µM. The inhibition in assay [2] was over 70%; in assay [3], under 20%; in assay [4], under 20%. Further, the MIC came to 4 µg/mL in assay [5] and 16 µg/mL in assay [6].
The compound `NS(=O)(=O)c1ccccc1NC(=O)c1ccc(Cl)cc1` showed an IC50 in assay [1] of 5.4 µM. In addition, the figures for the inhibition in assay [2], in assay [3] and in assay [4] were over 70%, under 20% and under 20%, respectively. For the same compound, the MIC was 8 µg/mL in assay [5] and 32 µg/mL in assay [6].
As for `CC(C)(C)c1ccc(C(=O)Nc2cccc(S(N)(=O)=O)c2)cc1`, 0.23 µM corresponded to half-maximal inhibition in assay [1] (IC50). In addition, the inhibition in assay [2] is over 70%; in assay [3], under 20%; in assay [4], under 20%. Besides, the MIC in assay [5] was determined as 4 µg/mL; in assay [6] it was 16 µg/mL.
In assay [1], `NS(=O)(=O)c1ccc(NC(=O)c2ccccc2)cc1` showed an IC50 of 7.5 µM. The values for the inhibition in assay [2], in assay [3] and in assay [4] were over 70%, under 20% and under 20%, respectively. Further, the MIC in assay [5] turned out to be 8 µg/mL; in assay [6], 32 µg/mL.
`NS(=O)(=O)c1cccc(NC(=O)c2ccccc2)c1`: the 50% inhibitory concentration (IC50) in assay [1] is 0.15 µM. The results for the inhibition in assay [2], in assay [3] and in assay [4] were over 70%, under 20% and under 20%, respectively. Besides, the MIC in assay [5] is 4 µg/mL; in assay [6], 16 µg/mL.
The compound `CCN(CC)c1ccc2c(-c3ccccc3C(=O)Oc3ccc(S(N)(=O)=O)cc3)c3ccc(=[N+](CC)CC)cc-3oc2c1` registered an IC50 in assay [1] of 6.8 µM. Further, the values for the MIC in assay [5] and in assay [6] were 8 µg/mL and 32 µg/mL, respectively.
Take `NS(=O)(=O)c1cccc(NC(=O)c2cccc([N+](=O)[O-])c2)c1`: it took 0.86 µM to reach half-maximal inhibition in assay [1] (IC50). For the same compound, the figures for the inhibition in assay [2], in assay [3] and in assay [4] were over 70%, under 20% and under 20%, respectively. The MIC in assay [5] was 4 µg/mL; in assay [6], 16 µg/mL.
Compound `NS(=O)(=O)c1ccc(NC(=O)c2ccc(C(F)(F)F)cc2)cc1` displayed a half-inhibitory concentration (IC50) in assay [1] of 9.3 µM. The values for the inhibition in assay [2], in assay [3] and in assay [4] were over 70%, under 20% and under 20%, respectively. The MIC in assay [5] amounted to 8 µg/mL; in assay [6] it was 32 µg/mL.
On to `NS(=O)(=O)c1cccc(NC(=O)c2cccc(Br)c2)c1`, for which the midpoint of inhibition in assay [1], the IC50, lay at 0.14 µM. In addition, the results for the inhibition in assay [2], in assay [3] and in assay [4] were over 70%, under 20% and under 20%, respectively. In addition, the MIC in assay [5] was 4 µg/mL; in assay [6], 16 µg/mL.
Compound `NS(=O)(=O)c1ccc(NC(=O)c2cccc([N+](=O)[O-])c2)cc1` showed a 50% inhibitory concentration (IC50) in assay [1] of 4.8 µM. For the same compound, the results for the inhibition in assay [2], in assay [3] and in assay [4] were over 70%, under 20% and under 20%, respectively. Further, the MIC was 8 µg/mL in assay [5] and 32 µg/mL in assay [6].
Compound `CC(C)(C)c1ccc(C(=O)Nc2ccc(S(N)(=O)=O)cc2)cc1` yielded an IC50 in assay [1] of 3.3 µM. The inhibition in assay [2] was over 70%; in assay [3], under 20%; in assay [4], under 20%. For the same compound, the MIC in assay [5] was 8 µg/mL; in assay [6], 32 µg/mL.
As for `NS(=O)(=O)c1ccc(NC(=O)c2cccc(Br)c2)cc1`, the IC50 in assay [1] was determined as 2.7 µM. The figures for the inhibition in assay [2], in assay [3] and in assay [4] were over 70%, under 20% and under 20%, respectively. Moreover, the MIC is 8 µg/mL in assay [5] and 32 µg/mL in assay [6].

For orientation: IC50 means the midpoint of a concentration-inhibition curve. As usually defined, the inhibition is the change of the read-out against control, counted positive when it falls.
